This is a sample that favours compounds with a hit; in the whole collection about 2.6% have one here.
rRNA inh HTS: inhibits bacterial ribosomal RNA function over humanized ribosomes | E. coli WT GFP vs humanized-ribosome RFP mutants, fluorescence, 24 h; active compounds read low; DMSO median 0, no signal -100 | AID 720706 | 350,000 compounds, 1.6% hits | GFP signal change (wild-type ribosome), % (concentration not given with the values);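 active = significant combined selectivity score with lowered wild-type GFP, culture density cut under 30%, mutant RFP and density less affected; inactive = any of these conditions unmet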
S100A4 inh HTS: blocks human S100A4 binding to myosin IIA peptide; P26447; S100A4/TAMRA-MyoIIA peptide fluorescence polarization; inhibition, % at 10.7 µM; 360,000 compounds, 0.14% hits;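 active = mean inhibition of at least 70% across replicates, with every replicate also reaching that level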
Target sequence (P26447 whole entry, looked up): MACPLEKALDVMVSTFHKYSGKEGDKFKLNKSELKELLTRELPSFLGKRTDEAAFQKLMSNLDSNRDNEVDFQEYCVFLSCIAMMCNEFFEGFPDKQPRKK
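Material: S100A4 monomer protein / Buffer or medium: 50 mM HEPES pH 7.2, 10 mM CaCl2, 100 mM KCl / Times: 5 min incubation before reading / Benchmarks: neutral control DMSO, positive control TFP / Reagent: labelled myosin peptide probe, 5 nM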
miR-122 sensor: blocks miR-122 activity in Huh7 sensor cells. Huh7 miR-122 Renilla luciferase sensor, 48 h; neutral wells = 0, positive control = 100. activation (reporter increase), % at 12.5 µM. 340,000 compounds, 0.3% hits. AID 602342;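 active = mean replicate activation score at least 90 and every replicate individually at or above 90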;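 also: higher luciferase means less miR-122 activity so hits act as miR-122 inhibitors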
FN deposit inh: fibronectin deposition inhibition; AH1F fibroblasts, Alexa488-fibronectin deposition fluorescence, overnight; inhibition, % at 12.6 µM; 350,000 compounds, 0.086% hits; AID 743247;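 active = mean inhibition across replicates of 30% or more, regardless of how many single replicates reach that level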;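 also: positive control wells lacked labelled fibronectin entirely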
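material = AH1F fibroblast monolayer depositing Alexa488-labelled fibronectin into matrix | amount = 10000 AH1F cells/well | buffer or medium = DMEM plus 2% serum, read in PBS | incubation = 1 h cell adhesion before compound, then overnight fibronectin incubation | detection = fluorescence at 485 nm excitation, 525 nm emission | evaluation = percent inhibition as loss of matrix-bound fibronectin fluorescence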
Vif imaging: inhibitors of HIV Vif; HEK293T cells, Vif self-association by quenched fluorescence, imaging, 24 h; inhibition, % at 7.49 µM; 340,000 compounds, 0.35% hits; AID 602346; in the data active = inhibition above about 50%, passing the limit was not always enough
Env fusion inh: inhibitors of HIV Env-mediated cell fusion | HeLa-JRFL Env/CEM21 cell fusion, luciferase | 360,000 compounds, 1.1% hits | inhibition, % at 12.3 µM;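 active = mean replicate inhibition score of at least 50 and every replicate individually at or above 50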;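 also: 0% = plate neutral controls and 100% = maraviroc near 300 nM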
Active calls of the source: *; i = inactive; x = no result given; + = active, no number; [ ] = another dose, or the depositor's remark.

SMILES	rRNA inh HTS	S100A4 inh HTS	miR-122 sensor	FN deposit inh	Vif imaging	Env fusion inh
COc1ccc(OCC(=O)N2CCC(Cc3ccccc3)CC2)cc1	-3	2	-3	7	4	3
CCn1cc(Br)c(C(=O)Nc2ccc(C(=O)OC(C)C)cc2)n1	-21*	-15	1	x	-15	x
Cn1nc(C(C)(C)C)cc1NC(=O)Nc1cc(Cl)cc(Cl)c1	-20*	3	1	-9	-10	22
CC(=O)N1[C@@H]2Cn3c(ccc(C4=CCCC4)c3=O)[C@H]1[C@@H](C(=O)N[C@H](C)c1ccccc1)[C@@H]2CO	-2	-16	-5[16.7 µM]	x	x	x
Cc1cccc(NS(=O)(=O)c2cccc(C(=O)N3CCCCCCC3)c2)c1	-62	-7	163*	5	-6	10
CC1CCCC/C1=N\NC(=S)Nc1ccccc1 (stereo not given)	10	-10	2	1	66*	-5
NC(=O)c1cc([N+](=O)[O-])ccc1NCc1ccc(N)cc1	0	2	0	5	-6	71*
CCc1cnc(N2[C@H](C#N)[C@H](c3ccc(C#Cc4ccccc4F)cc3)[C@H]2CO)s1	6	6	x	-19	x	65*[16.7 µM]
O=C(COc1ccccc1Br)Nc1ccc(S(=O)(=O)N2CCCC2)cc1	-23*	-1	-12	-6	-10	-21
O=C(Nc1ccc(S(=O)(=O)NC2CCCCC2)cc1)c1ccc(Br)o1	-4	-1	128*	x	-22	x
COc1ccc2c3c([nH]c2c1)[C@H](CO)N(CC1CCOCC1)CC31CN(C(=O)C2CCOCC2)C1	3	-6	x	x	x	x
C[C@@H]1CCCCO[C@H](CN(C)C(=O)NC2CCCCC2)[C@@H](C)CN([C@@H](C)CO)C(=O)c2cc(NS(C)(=O)=O)ccc2O1	0	x	2[16.7 µM]	-4	x	3[16.7 µM]
C[C@@H]1CN([C@@H](C)CO)C(=O)c2cc(NC(=O)C3CCCCC3)ccc2O[C@H]1CN(C)S(=O)(=O)c1ccccc1	-1	-4	1[16.7 µM]	x	x	25[16.7 µM]
COc1ccc(CNC(=O)c2ccc[nH]2)cc1	-6	-2	4	-3	60*	-2
CO[C@@H](C(=O)N(C)C[C@H]1OCc2ccccc2-c2c(n(C)c3ccccc23)C(=O)N([C@@H](C)CO)C[C@@H]1C)c1ccccc1	0	-15	x	-8	x	55*[16.7 µM]
CCOc1ccc(C(O)(CCC(C)C)C(CN2CCOCC2)c2ccccc2)cc1 (stereo not given)	-23	4	x	-7	-10	72*
C[C@H](CO)N1C[C@H](C)[C@H](CN(C)S(=O)(=O)c2cccs2)Oc2c(NS(=O)(=O)c3ccc(F)cc3)cccc2C1=O	-8	-3	18[16.7 µM]	-3	x	x
CCOc1ccc(-c2c(C(=O)N/N=C/c3ccc(C)cc3)nnn2-c2nonc2N)cc1	10	-6	x	14	-1	-6
COc1ccc2c3c(n(C)c2c1)[C@@H](CO)N(C(=O)NC(C)C)CC31CN(Cc2nccs2)C1	-3	-4	x	x	x	x
COc1ccc(NC2=C(C(C)=O)C(c3ccc(OC)c(OC)c3)C(C(C)=O)C(C)(O)C2)cc1 (stereo not given)	x	x	-1	-15	1	-9
CCS(=O)(=O)NCC[C@@H]1CC[C@@H](NC(=O)C2CC2)[C@@H](CO)O1	1	5	x	x	x	-1[16.7 µM]
COc1ccccc1N1CCN(C(=O)c2ccc3noc(-c4ccccc4)c3c2)CC1	-13*	0	3	2	-5	6
COCCn1c(C)cc(C2=NNC(=NC3CC3)SC2)c1C	10	1	x	4	5	57*
O=C(C[C@@H]1CC[C@H](NC(=O)C2CCOCC2)[C@@H](CO)O1)NCc1ccncc1	4	-6	x	x	x	x
O=C(O)C[C@H]1CC[C@H](NC(=O)c2ccncc2)[C@@H](CO)O1	3	1	-2[16.7 µM]	-12	x	8[16.7 µM]
SMILES	rRNA inh HTS	S100A4 inh HTS	miR-122 sensor	FN deposit inh	Vif imaging	Env fusion inh
O=C(Cc1ccc(Cl)cc1)NC1CC1	13	1	-2	-2	71*	-10
CO[C@@H]1CN(C)C(=O)c2cc(NC(C)=O)ccc2OC[C@H](C)NC[C@H]1C	1	-4	x	x	x	-3[16.7 µM]
C[C@@H]1CCCCO[C@H](CN(C)C(=O)Nc2ccc(F)cc2)[C@H](C)CN([C@@H](C)CO)C(=O)c2cc(NC(=O)Nc3ccc4c(c3)OCO4)ccc2O1	3	-39	8[16.7 µM]	x	x	-20[16.7 µM]
O=C(C1CCN(S(=O)(=O)c2cccc3nsnc23)CC1)N1CCn2c1nc1ccccc12	x	x	-3	x	x	x
C[C@H](CO)N1C[C@H](C)[C@H](CN(C)CC2CC2)Oc2cc(C#Cc3ccncc3)ccc2S1(=O)=O	0	-23	-3[16.7 µM]	x	x	3[16.7 µM]
CN(C)c1ccc(N=Nc2ccccc2Br)cc1	-12	-3	7	5	14	-153
CCNC1=C(Cl)C(=O)c2ccccc2C1=O	x	8	-2	2	4	x
N#Cc1c(-c2ccccc2)cc(C2CC2)nc1SCC(=O)c1cccs1	x	x	-2	x	86*	x
O=C(O)c1ccc(/C=C/C(=O)c2ccc3c(c2)OCCCO3)cc1	0	-3	3	4	-9	-5
